Results taken from ChEMBL document CHEMBL4257486, “A novel allosteric inhibitor that prevents IKKβ activation” (Medchemcomm, 2018).
Activity calls are given as the source filed them. No cut-off for these calls is given here.

Experiments:
[1] = molecular target: T1, Tyrosine-protein kinase ITK/TSK (Homo sapiens) (UniProt Q08881); assay: Inhibition of human Itk using myelin basic protein as substrate at 100 uM after 40 mins in presence of [gamma-33P-ATP] by scintillation counting analysis
T1 sequence (whole entry): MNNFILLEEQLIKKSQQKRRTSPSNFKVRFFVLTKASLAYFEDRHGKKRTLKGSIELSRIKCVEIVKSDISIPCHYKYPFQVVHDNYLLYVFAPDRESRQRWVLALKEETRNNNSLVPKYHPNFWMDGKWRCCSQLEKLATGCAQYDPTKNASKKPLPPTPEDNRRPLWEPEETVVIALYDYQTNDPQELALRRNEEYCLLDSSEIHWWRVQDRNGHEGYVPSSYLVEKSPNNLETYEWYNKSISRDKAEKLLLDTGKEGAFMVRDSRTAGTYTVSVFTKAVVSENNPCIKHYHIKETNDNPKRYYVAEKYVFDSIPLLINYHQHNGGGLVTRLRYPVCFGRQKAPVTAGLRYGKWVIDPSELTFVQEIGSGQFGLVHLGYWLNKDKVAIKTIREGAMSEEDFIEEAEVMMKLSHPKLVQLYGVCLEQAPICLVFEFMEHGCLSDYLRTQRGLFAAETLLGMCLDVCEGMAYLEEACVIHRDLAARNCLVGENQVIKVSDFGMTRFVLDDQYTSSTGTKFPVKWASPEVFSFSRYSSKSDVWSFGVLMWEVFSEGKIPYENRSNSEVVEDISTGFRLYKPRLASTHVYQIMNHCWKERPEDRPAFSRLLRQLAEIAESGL
In short: (§1)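 Radiometric [γ-33P]ATP assay (specific activity approx. 500 cpm/pmol) run by an outsourced service. Compound was added first from a 50x stock in DMSO, giving 2% DMSO final. Positive controls contained DMSO only; blanks used a reference inhibitor to set 0% activity. Reactions were started with MgATP mix, run 40 min at room temperature, and stopped with 3% phosphoric acid. They were spotted on P30 filtermat, washed in 75 mM phosphoric acid and methanol, and scintillation counted.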

[2] = molecular target: T2, Inhibitor of nuclear factor kappa-B kinase subunit epsilon (Homo sapiens) (UniProt Q14164); assay: Inhibition of human activated IKKepsilon using casein as substrate at 100 uM after 40 mins in presence of [gamma-33P-ATP] by scintillation counting analysis; in short: as §1
T2 sequence (whole entry): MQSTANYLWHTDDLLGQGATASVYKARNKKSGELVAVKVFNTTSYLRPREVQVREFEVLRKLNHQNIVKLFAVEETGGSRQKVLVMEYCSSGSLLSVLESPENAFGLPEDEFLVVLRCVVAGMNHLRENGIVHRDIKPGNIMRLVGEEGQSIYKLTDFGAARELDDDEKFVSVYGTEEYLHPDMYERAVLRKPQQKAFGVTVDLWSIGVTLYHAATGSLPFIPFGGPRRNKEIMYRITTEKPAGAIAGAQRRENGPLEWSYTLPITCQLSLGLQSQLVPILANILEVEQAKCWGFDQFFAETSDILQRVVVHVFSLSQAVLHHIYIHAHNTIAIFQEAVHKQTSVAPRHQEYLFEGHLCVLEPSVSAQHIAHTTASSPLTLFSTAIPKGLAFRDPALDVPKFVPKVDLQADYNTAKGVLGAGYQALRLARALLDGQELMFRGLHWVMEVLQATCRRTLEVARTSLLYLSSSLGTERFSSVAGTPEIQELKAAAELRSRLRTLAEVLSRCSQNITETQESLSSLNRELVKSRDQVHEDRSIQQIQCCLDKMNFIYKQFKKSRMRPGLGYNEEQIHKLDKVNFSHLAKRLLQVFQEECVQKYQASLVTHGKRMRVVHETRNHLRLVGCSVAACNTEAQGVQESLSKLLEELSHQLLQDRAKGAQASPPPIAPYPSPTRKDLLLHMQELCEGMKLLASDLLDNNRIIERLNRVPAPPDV

[3] = molecular target: T3, Tyrosine-protein kinase JAK3 (Homo sapiens) (UniProt P52333); assay: Inhibition of human JAK3 using GGEEEEYFELVKKKK as substrate at 100 uM after 40 mins in presence of [gamma-33P-ATP] by scintillation counting analysis; in short: as §1
T3 sequence (whole entry): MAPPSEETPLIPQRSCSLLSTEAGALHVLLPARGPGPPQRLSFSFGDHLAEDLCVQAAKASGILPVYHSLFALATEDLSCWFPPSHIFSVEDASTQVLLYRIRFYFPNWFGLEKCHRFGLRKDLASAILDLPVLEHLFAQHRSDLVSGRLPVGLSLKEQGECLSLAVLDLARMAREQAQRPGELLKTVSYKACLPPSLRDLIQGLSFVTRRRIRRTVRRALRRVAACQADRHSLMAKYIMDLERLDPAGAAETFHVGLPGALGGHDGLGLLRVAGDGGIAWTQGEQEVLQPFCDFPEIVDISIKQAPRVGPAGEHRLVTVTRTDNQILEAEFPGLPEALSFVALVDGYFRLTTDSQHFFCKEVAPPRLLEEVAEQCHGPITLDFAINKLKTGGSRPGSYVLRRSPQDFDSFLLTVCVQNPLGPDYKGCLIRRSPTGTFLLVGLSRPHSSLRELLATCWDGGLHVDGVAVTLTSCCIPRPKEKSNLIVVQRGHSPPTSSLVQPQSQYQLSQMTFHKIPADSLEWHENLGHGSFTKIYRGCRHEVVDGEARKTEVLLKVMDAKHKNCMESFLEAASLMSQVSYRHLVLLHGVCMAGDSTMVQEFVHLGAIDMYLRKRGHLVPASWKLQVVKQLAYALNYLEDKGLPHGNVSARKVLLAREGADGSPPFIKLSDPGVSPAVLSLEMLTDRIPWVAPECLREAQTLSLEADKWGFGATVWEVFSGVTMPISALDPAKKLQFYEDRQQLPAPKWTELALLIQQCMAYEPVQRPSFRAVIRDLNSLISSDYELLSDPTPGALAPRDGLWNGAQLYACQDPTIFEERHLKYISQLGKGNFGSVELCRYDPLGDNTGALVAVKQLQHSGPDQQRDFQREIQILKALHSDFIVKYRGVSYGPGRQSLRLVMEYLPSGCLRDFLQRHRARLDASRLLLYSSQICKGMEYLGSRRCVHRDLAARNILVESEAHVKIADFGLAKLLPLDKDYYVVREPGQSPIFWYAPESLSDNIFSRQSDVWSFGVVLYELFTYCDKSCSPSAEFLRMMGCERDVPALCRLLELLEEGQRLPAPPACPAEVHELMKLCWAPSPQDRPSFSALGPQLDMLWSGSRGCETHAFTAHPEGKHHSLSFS

[4] = molecular target: Mitogen-activated protein kinase 14 (Homo sapiens) (UniProt Q16539); assay: Inhibition of human SAPK2a using myelin basic protein as substrate at 100 uM after 40 mins in presence of [gamma-33P-ATP] by scintillation counting analysis; in short: as §1
Mitogen-activated protein kinase 14 (Homo sapiens), sequence (Q16539 whole entry): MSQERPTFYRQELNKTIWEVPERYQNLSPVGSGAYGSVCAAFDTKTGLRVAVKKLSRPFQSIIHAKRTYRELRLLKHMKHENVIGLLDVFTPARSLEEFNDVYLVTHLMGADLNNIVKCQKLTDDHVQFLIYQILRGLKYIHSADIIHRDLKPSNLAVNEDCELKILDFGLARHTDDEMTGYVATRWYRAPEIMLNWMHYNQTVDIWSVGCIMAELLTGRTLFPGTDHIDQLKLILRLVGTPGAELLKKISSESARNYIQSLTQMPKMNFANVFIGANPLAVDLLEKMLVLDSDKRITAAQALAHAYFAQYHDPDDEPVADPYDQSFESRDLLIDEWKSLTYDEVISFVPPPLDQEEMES

[5] = molecular target: Epidermal growth factor receptor (Homo sapiens) (UniProt P00533); assay: Inhibition of human EGFR using poly[Glu:Tyr] (4:1) as substrate at 100 uM after 40 mins in presence of [gamma-33P-ATP] by scintillation counting analysis; in short: as §1
Epidermal growth factor receptor (Homo sapiens), sequence (P00533 whole entry): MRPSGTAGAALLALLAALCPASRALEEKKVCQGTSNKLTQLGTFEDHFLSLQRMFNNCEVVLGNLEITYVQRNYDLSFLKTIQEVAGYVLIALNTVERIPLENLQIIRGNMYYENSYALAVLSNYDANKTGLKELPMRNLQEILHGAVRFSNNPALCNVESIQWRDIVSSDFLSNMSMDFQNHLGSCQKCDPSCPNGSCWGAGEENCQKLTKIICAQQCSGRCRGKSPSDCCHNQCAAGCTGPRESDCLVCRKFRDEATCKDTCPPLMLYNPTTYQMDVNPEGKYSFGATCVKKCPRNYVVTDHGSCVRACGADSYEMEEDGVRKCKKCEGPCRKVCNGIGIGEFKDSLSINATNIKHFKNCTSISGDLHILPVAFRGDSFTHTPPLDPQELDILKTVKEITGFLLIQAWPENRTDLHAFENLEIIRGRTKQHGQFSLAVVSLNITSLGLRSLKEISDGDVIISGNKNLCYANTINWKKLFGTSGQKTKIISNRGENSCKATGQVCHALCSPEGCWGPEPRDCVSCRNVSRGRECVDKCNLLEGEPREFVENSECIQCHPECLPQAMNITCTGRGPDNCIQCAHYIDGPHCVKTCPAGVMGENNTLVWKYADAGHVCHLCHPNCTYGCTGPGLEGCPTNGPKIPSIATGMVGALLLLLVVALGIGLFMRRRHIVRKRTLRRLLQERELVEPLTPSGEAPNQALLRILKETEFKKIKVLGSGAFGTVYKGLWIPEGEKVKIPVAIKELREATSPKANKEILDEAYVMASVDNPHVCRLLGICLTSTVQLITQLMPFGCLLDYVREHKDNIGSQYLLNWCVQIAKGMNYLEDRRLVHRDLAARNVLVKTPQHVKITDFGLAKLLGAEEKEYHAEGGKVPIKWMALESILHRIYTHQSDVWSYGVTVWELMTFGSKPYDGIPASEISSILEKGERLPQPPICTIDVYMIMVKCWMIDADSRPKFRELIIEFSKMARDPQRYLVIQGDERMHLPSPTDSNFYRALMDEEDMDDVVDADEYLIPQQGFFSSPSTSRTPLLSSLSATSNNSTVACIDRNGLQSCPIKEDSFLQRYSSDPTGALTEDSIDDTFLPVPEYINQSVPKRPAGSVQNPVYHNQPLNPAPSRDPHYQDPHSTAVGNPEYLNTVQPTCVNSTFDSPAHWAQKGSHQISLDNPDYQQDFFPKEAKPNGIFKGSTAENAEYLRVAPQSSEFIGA

inhibition [1]: inactive | inhibition [2]: inactive | inhibition [3]: inactive | inhibition [4]: inactive | inhibition [5]: inactive
Compound: CCOc1c(S(=O)(=O)NC2CC(C)(C)NC(C)(C)C2)ccc(Cl)c1Cl
